Experiments:
Rattus norvegicus [1] = experiment: Antiinflammatory activity in albino rat assessed as inhibition of carrageenan-induced paw edema at 100 mg/kg, po administered 1 hr prior to carrageenan-challenge measured after 0.5 hrs; type: functional
How it was run: (§1)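 Adult albino rats of both sexes (120–150 g), pre-hydrated with 3 ml water by gavage, five per group. Test agents suspended in distilled water with a few drops of Tween 80, given orally 1 h before sub-plantar injection of 50 µl 1% carrageenan into the right hind paw. Dial-gauge paw thickness taken at 0.5, 1, 2 and 3 h, with the left paw as reference. % inhibition = (Wc−Wt)/Wc × 100 against saline/Tween 80 controls.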

Rattus norvegicus [2] = experiment: Antiinflammatory activity in albino rat assessed as inhibition of carrageenan-induced paw edema at 100 mg/kg, po administered 1 hr prior to carrageenan-challenge measured after 1 hr; type: functional; how it was run: as §1
Rattus norvegicus [3] = experiment: Antiinflammatory activity in albino rat assessed as inhibition of carrageenan-induced paw edema at 100 mg/kg, po administered 1 hr prior to carrageenan-challenge measured after 2 hrs; type: functional; how it was run: as §1
Rattus norvegicus [4] = experiment: Antiinflammatory activity in albino rat assessed as inhibition of carrageenan-induced paw edema at 100 mg/kg, po administered 1 hr prior to carrageenan-challenge measured after 3 hrs; type: functional; how it was run: as §1
Rattus norvegicus [5] = experiment: Ulcerogenic activity in fasted albino rat assessed as ulcer index at 100 mg/kg po administered qd for 3 days measured on day 4; type: toxicity, organism-based; design: dose 100 mg/kg, route oral; conditions: in vivo, 72 h
How it was run: (§2)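 Albino rats of both sexes (120–150 g), five per group, fasted 20 h, then dosed orally in 1% Tween (test agents 100 mg/kg, celecoxib and diclofenac sodium 50 mg/kg). Feeding cycle: 2 h fast, 2 h feed, 20 h fast, repeated with doses on days 2 and 3. Ulcers scored 0–4. Ulcer index = %incidence/10 + mean ulcer number + mean severity.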

Rattus norvegicus [6] = experiment: Antiinflammatory activity in albino rat assessed as inhibition of carrageenan-induced paw edema at 50 mg/kg, po administered 1 hr prior to carrageenan-challenge measured after 3 hrs; type: functional; how it was run: as §1
Rattus norvegicus [7] = experiment: Antiinflammatory activity in albino rat assessed as inhibition of carrageenan-induced paw edema at 200 mg/kg, po administered 1 hr prior to carrageenan-challenge measured after 3 hrs; type: functional
How it was run: (§3)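 Carrageenan rat paw oedema (albino rats of both sexes, 120–150 g), oral dosing in Tween 80 suspension 1 h before 50 µl 1% carrageenan sub-plantar injection. Inhibition read at 3 h over a three-dose series (50, 100, 200 mg/kg for test agents; 20, 50, 100 mg/kg for diclofenac sodium). IC50 given in mg/kg and µmol/kg.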

Rattus norvegicus [8] = experiment: Antiinflammatory activity in po dosed albino rat assessed as inhibition of carrageenan-induced paw edema administered 1 hr prior to carrageenan-challenge measured after 3 hrs; type: functional, organism-based; how it was run: as §3
Rattus norvegicus [9] = experiment: Antiinflammatory activity in po dosed albino rat assessed as inhibition of carrageenan-induced paw edema administered 1 hr prior to carrageenan-challenge relative to diclophenac; type: functional
Ovis aries = species: Ovis aries; experiment: Selectivity ratio of IC50 for ovine COX2 to ovine COX1
How it was run: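 Ovine COX-1 and COX-2 inhibition measured with a commercial COX inhibitor screening kit following the Gierse et al. method. Selectivity expressed as the ratio IC50(COX-2)/IC50(COX-1).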

Rattus norvegicus [10] = experiment: Antiinflammatory activity in albino rat assessed as inhibition of carrageenan-induced paw edema at 50 mg/kg, po administered 1 hr prior to carrageenan-challenge measured after 0.5 hrs; type: functional; how it was run: as §1
Rattus norvegicus [11] = experiment: Antiinflammatory activity in albino rat assessed as inhibition of carrageenan-induced paw edema at 50 mg/kg, po administered 1 hr prior to carrageenan-challenge measured after 1 hr; type: functional; how it was run: as §1
Rattus norvegicus [12] = experiment: Antiinflammatory activity in albino rat assessed as inhibition of carrageenan-induced paw edema at 50 mg/kg, po administered 1 hr prior to carrageenan-challenge measured after 2 hrs; type: functional; how it was run: as §1
Rattus norvegicus [13] = experiment: Antiinflammatory activity in albino rat assessed as inhibition of carrageenan-induced paw edema at 20 mg/kg, po administered 1 hr prior to carrageenan-challenge measured after 3 hrs; type: functional; how it was run: as §3
Rattus norvegicus [14] = experiment: Ulcerogenic activity in fasted albino rat assessed as ulcer index at 50 mg/kg po administered qd for 3 days measured on day 4; type: toxicity, organism-based; design: dose 50 mg/kg, route oral; conditions: in vivo, 72 h; how it was run: as §2

Row | IC50 (Rattus norvegicus [8]) | Ratio IC50 (Ovis aries) | Structure (SMILES) | inhibition in vivo at 100 mg/kg (Rattus norvegicus [1]) | inhibition in vivo at 100 mg/kg (Rattus norvegicus [2]) | inhibition in vivo at 100 mg/kg (Rattus norvegicus [3]) | inhibition in vivo at 100 mg/kg (Rattus norvegicus [4]) | UI (Rattus norvegicus [5]) | inhibition in vivo at 50 mg/kg (Rattus norvegicus [6]) | inhibition in vivo at 200 mg/kg (Rattus norvegicus [7]) | inhibition (INH) (Rattus norvegicus [9]) | inhibition in vivo at 50 mg/kg (Rattus norvegicus [10]) | inhibition in vivo at 50 mg/kg (Rattus norvegicus [11]) | inhibition in vivo at 50 mg/kg (Rattus norvegicus [12]) | inhibition in vivo at 20 mg/kg (Rattus norvegicus [13]) | UI (Rattus norvegicus [14])
1 | – | – | N#Cc1c(Cl)nc(SCC(=O)Nn2c(COc3ccc(Cl)cc3Cl)nc3ccccc3c2=O)nc1-c1ccc(O)cc1 | 67.3% | 72.7% | 73.7% | 73.7% | – | – | – | – | – | – | – | – | –
2 | – | – | N#Cc1c(Nc2ccccc2)nc(SCC(=O)Nn2c(COc3ccc(Cl)cc3Cl)nc3ccccc3c2=O)nc1-c1ccccc1 | 71.2% | 77.3% | 78.1% | 78.1% | 13.26 | – | – | – | – | – | – | – | –
3 | – | – | N#Cc1c(-c2ccc(O)cc2)nc(SCC(=O)Nn2c(COc3ccc(Cl)cc3Cl)nc3ccccc3c2=O)n(Cc2ccccc2)c1=O | 51.9% | 54.5% | 56.1% | 61.4% | – | – | – | – | – | – | – | – | –
4 | – | – | N#Cc1c(-c2ccccc2)nc(SCC(=O)Nn2c(COc3ccc(Cl)cc3Cl)nc3ccccc3c2=O)n(Cc2ccccc2)c1=O | 76% | 77.3% | 79% | 79% | 10.9 | – | – | – | – | – | – | – | –
5 | – | – | N#Cc1c(Nc2ccc(Cl)cc2)nc(SCC(=O)Nn2c(COc3ccc(Cl)cc3Cl)nc3ccccc3c2=O)nc1-c1ccc(Cl)cc1 | 46.1% | 54.5% | 61.4% | 64.9% | – | – | – | – | – | – | – | – | –
6 | 81.31 mg/kg | 0.44 | N#Cc1c(Nc2ccccc2)nc(SCC(=O)Nn2c(COc3ccc(Cl)cc3Cl)nc3ccccc3c2=O)nc1-c1ccc(O)cc1 | 90.4% | 90.9% | 91.2% | 91.2% | 11.38 | 77.2% | 96.5% | >90% | – | – | – | – | –
7 | – | – | N#Cc1c(Cl)nc(SCC(=O)Nn2c(COc3ccc(Cl)cc3Cl)nc3ccccc3c2=O)nc1-c1ccccc1 | 53.9% | 60% | 66.7% | 68.4% | – | – | – | – | – | – | – | – | –
8 | 86.74 mg/kg | 20.6 | N#Cc1c(-c2ccccc2)nc(SCC(=O)Nn2c(COc3ccc(Cl)cc3Cl)nc3ccccc3c2=O)[nH]c1=O | 80.8% | 81.8% | 86% | 86% | 14.4 | 68.4% | 91.2% | >90% | – | – | – | – | –
9 | – | – | Cn1c(SCC(=O)Nn2c(COc3ccc(Cl)cc3Cl)nc3ccccc3c2=O)nc(-c2ccccc2)c(C#N)c1=O | 51.9% | 54.5% | 59.6% | 59.6% | – | – | – | – | – | – | – | – | –
10 | – | – | O=C(CSc1nc(-c2ccc(O)cc2)c(C(=O)O)c(=O)[nH]1)Nn1c(COc2ccc(Cl)cc2Cl)nc2ccccc2c1=O | 32.7% | 36.4% | 38.6% | 38.6% | – | – | – | – | – | – | – | – | –
11 | 88.27 mg/kg | 7.3 | N#Cc1c(Nc2ccc(O)cc2)nc(SCC(=O)Nn2c(COc3ccc(Cl)cc3Cl)nc3ccccc3c2=O)nc1-c1ccc(O)cc1 | 80.8% | 86.4% | 86.8% | 86.8% | 14.22 | 56.1% | 91.2% | >90% | – | – | – | – | –
12 | – | – | O=C(CSc1nc(-c2ccccc2)c(C(=O)O)c(=O)[nH]1)Nn1c(COc2ccc(Cl)cc2Cl)nc2ccccc2c1=O | 61.5% | 69.1% | 68.4% | 64.9% | – | – | – | – | – | – | – | – | –
13 | – | – | N#Cc1c(-c2ccc(Cl)cc2)nc(SCC(=O)Nn2c(COc3ccc(Cl)cc3Cl)nc3ccccc3c2=O)n(Cc2ccccc2)c1=O | 61.5% | 72.7% | 77.2% | 77.2% | 11.3 | – | – | – | – | – | – | – | –
14 | – | – | N#Cc1c(Cl)nc(SCC(=O)Nn2c(COc3ccc(Cl)cc3Cl)nc3ccccc3c2=O)nc1-c1ccc(Cl)cc1 | 61.5% | 63.6% | 68.4% | 68.4% | – | – | – | – | – | – | – | – | –
15 | 45.01 mg/kg | – | O=C([O-])Cc1ccccc1Nc1c(Cl)cccc1Cl.[Na+] [DICLOFENAC SODIUM] | – | – | – | 91.2% | – | 87.3% | – | – | 76.9% | 83.6% | 87.7% | 42.2% | 17.02
16 | – | – | O=C(CSc1nc(-c2ccc(Cl)cc2)c(C(=O)O)c(=O)[nH]1)Nn1c(COc2ccc(Cl)cc2Cl)nc2ccccc2c1=O | 51.9% | 58.2% | 61.4% | 61.4% | – | – | – | – | – | – | – | – | –
17 | – | – | N#Cc1c(Nc2ccccc2)nc(SCC(=O)Nn2c(COc3ccc(Cl)cc3Cl)nc3ccccc3c2=O)nc1-c1ccc(Cl)cc1 | 36.5% | 43.6% | 50.9% | 56.1% | – | – | – | – | – | – | – | – | –
18 | – | – | Cn1c(SCC(=O)Nn2c(COc3ccc(Cl)cc3Cl)nc3ccccc3c2=O)nc(-c2ccc(Cl)cc2)c(C#N)c1=O | 80.8% | 76.4% | 73.7% | 73.7% | – | – | – | – | – | – | – | – | –
19 | – | – | N#Cc1c(-c2ccc(O)cc2)nc(SCC(=O)Nn2c(COc3ccc(Cl)cc3Cl)nc3ccccc3c2=O)[nH]c1=O | 61.5% | 63.6% | 68.4% | 68.4% | – | – | – | – | – | – | – | – | –
20 | 83.36 mg/kg | 0.4 | N#Cc1c(Nc2ccc(O)cc2)nc(SCC(=O)Nn2c(COc3ccc(Cl)cc3Cl)nc3ccccc3c2=O)nc1-c1ccc(Cl)cc1 | 71.2% | 90.9% | 91.2% | 91.2% | 14.43 | 61.4% | 96.5% | >90% | – | – | – | – | –
21 | 82.89 mg/kg | 0.62 | Cn1c(SCC(=O)Nn2c(COc3ccc(Cl)cc3Cl)nc3ccccc3c2=O)nc(-c2ccc(O)cc2)c(C#N)c1=O | 76.9% | 80% | 86% | 86% | 11.22 | 70.4% | 97.8% | >90% | – | – | – | – | –
22 | – | – | N#Cc1c(-c2ccc(Cl)cc2)nc(SCC(=O)Nn2c(COc3ccc(Cl)cc3Cl)nc3ccccc3c2=O)[nH]c1=O | 61.5% | 63.6% | 64.9% | 64.9% | – | – | – | – | – | – | – | – | –
23 | – | – | N#Cc1c(Nc2ccc(Cl)cc2)nc(SCC(=O)Nn2c(COc3ccc(Cl)cc3Cl)nc3ccccc3c2=O)nc1-c1ccccc1 | 51.9% | 54.5% | 57.9% | 59.6% | – | – | – | – | – | – | – | – | –
24 | – | – | N#Cc1c(Nc2ccc(Cl)cc2)nc(SCC(=O)Nn2c(COc3ccc(Cl)cc3Cl)nc3ccccc3c2=O)nc1-c1ccc(O)cc1 | 65.4% | 72.7% | 77.2% | 79% | 12.08 | – | – | – | – | – | – | – | –
25 | – | 0.02 | Cc1ccc(-c2cc(C(F)(F)F)nn2-c2ccc(S(N)(=O)=O)cc2)cc1 [CELECOXIB] | – | – | – | – | – | – | – | – | – | – | – | – | 12.51
26 | – | – | N#Cc1c(Nc2ccc(O)cc2)nc(SCC(=O)Nn2c(COc3ccc(Cl)cc3Cl)nc3ccccc3c2=O)nc1-c1ccccc1 | 61.5% | 72.7% | 59.6% | 59.6% | – | – | – | – | – | – | – | – | –

— ChEMBL document CHEMBL2034933, “New quinazolinone-pyrimidine hybrids: synthesis, anti-inflammatory, and ulcerogenicity studies” (Eur J Med Chem, 2012)
